AI-2 QS mod = Vibrio harveyi AI-2 quorum sensing modulation; hit rate 0.4% among 300,000; AID 2094; Vibrio harveyi JMH597 AI-2 luminescence/OD600 ratio, 9 h; stronger effect = lower value; strain lacks LuxN and CqsS sensors; 0 = neutral-control median; activity change, % at 7.5 µM; in the data active = activity change below about -75%, passing the limit was not always enough;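 note: luminescence divided by OD600 gain over 9 h not by final OD600 alone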
KCC2 mod = modulates chloride dependent transport by human KCC2; KCC2 cells, thallium flux FluoZin-2 fluorescence; B-score of Tl+ flux slope (higher = more flux/activation; lower = inhibition) at 10 µM; hit rate 2.2% among 190,000; AID 1456;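 active = thallium flux slope and its plate-corrected score both differing from the plate sample mean at a set confidence after two filtering rounds, in either direction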;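 note: slope of fluorescence scaled to starting intensity during 10 to 20 s after thallium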
Target sequence (Q9H2X9 whole entry, looked up): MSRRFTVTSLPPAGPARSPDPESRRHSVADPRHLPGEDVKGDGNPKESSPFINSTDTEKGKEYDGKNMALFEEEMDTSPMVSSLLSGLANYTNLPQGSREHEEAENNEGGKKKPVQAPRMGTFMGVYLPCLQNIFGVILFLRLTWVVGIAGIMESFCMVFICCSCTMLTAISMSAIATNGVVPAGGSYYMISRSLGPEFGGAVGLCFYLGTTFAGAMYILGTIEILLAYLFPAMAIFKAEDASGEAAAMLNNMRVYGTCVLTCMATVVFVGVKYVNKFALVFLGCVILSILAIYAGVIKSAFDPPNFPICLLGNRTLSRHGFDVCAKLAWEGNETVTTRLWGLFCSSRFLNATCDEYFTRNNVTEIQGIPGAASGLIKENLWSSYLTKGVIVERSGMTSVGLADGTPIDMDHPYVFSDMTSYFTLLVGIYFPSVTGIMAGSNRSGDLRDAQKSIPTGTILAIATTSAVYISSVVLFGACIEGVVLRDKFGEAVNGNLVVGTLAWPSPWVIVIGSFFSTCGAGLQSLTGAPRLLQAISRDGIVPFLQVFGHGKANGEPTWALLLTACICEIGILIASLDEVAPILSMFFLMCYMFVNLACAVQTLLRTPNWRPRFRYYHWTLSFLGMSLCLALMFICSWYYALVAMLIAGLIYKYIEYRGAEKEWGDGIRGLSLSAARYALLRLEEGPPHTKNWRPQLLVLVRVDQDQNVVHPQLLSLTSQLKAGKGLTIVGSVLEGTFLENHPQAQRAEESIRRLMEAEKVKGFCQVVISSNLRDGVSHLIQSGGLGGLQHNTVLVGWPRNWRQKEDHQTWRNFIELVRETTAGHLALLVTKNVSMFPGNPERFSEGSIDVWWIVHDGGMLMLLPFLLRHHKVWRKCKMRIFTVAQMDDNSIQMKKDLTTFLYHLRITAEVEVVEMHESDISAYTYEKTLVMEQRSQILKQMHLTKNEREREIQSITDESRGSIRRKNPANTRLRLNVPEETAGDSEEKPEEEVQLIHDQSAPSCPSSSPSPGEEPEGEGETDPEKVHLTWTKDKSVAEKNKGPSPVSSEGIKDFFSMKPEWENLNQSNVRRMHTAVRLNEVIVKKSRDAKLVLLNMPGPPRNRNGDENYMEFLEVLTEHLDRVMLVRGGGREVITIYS
KCNQ1 inh = human KCNQ1 channel inhibition | P51787 | CHO-K1 KCNQ1, FluxOR thallium flux fluorescence; stronger effect = higher value | B-score at 10 µM | hit rate 1.3% among 310,000 | AID 2642;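 active = compounds whose thallium flux B-score, printed positive for inhibition, exceeds three library SD while starting fluorescence stays within three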;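 note: channel opened by potassium depolarization with thallium stimulus after 20 min compound exposure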
Mot1-301 SUMO = blocks SUMOylation pathway, rescuing yeast Mot1-301 growth; S. cerevisiae Mot1-301 growth rescue, ATP luminescence, 38.5C; percent above DMSO median, 100 means doubled; hit rate 1% among 320,000; growth rescue, % at 18.8 µM;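 active = every valid replicate shows activation above 250% relative to neutral control wells; inactive = the rest, any valid replicate at or below 250%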;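 note: OY570 slx delta 5 strain wells were the positive control but not used for scaling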
hERG rescue = shields human hERG channel from block by proarrhythmic agents. Q12809. CHO-hERG, FluxOR thallium flux, dofetilide IC70 present. activation (rescue from dofetilide block), less the hit threshold, % at 10 µM. hit rate 0.51% among 310,000;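 active = activation above the mean of controls blocked by dofetilide plus 5 SD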;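 note: thallium influx through hERG after potassium depolarization seen as dye fluorescence rise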
KCNQ1 pot = potentiators or activators of human KCNQ1 potassium channel | CHO-K1 KCNQ1, thallium flux FluxOR fluorescence; stronger effect = higher value | B-score at 10 µM | AID 2648 | hit rate 0.35% among 310,000;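 active = fluorescence ratio B-score, a plate-corrected score, at least three library SD, with initial intensity B-score within 5 SD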
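Test system: CHO-K1 cells stably expressing KCNQ1 / Medium: assay buffer / Also added: depolarizing K+/Tl+ stimulus, K2SO4 and Tl2SO4 each 12.5 mM in 5x stock / Incubation: 90 min dye loading and 20 min compound exposure, both at room temperature / Signal: thallium influx via FluxOR fluorescence, kinetic imaging / Evaluation: B score of baseline-normalized fluorescence ratio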
* marks the source's active call; other numbers are inactive results; i = inactive; nt = no result given. Compounds with a hit are over-represented: about 4.2% of the library has one in this group of screens.

SMILES	AI-2 QS mod	KCC2 mod	KCNQ1 inh	Mot1-301 SUMO	hERG rescue	KCNQ1 pot
COCC1CCN(C(=O)c2cc(COc3ccccc3SC)on2)C1 (configuration not stated)	13.9	nt	i	-1.2	-9.3	i
Cc1ccc(-c2cc3cccc[n+]3cc2-c2ccc(C)cc2)cc1	24.2	0.78	8*	159.1	-28.6	i
CC(Oc1ccc(Br)cc1)C(=O)NCCCN1CCCC1=O (configuration not stated)	nt	nt	nt	-9.9	nt	nt
C/C(=N\Nc1nc(N2CCCCCC2)nc(N2CCCCCC2)n1)c1ccccc1	0.7	0.733	14*	-21.3	-12.6	i
Cn1c(/C=C/c2ccccc2)nc2ccccc2c1=O	4.2	nt	i	13.8	-5.0	i
C=CCN1C(=O)C(Cc2ccccc2)S/C1=N/N=C/c1cccs1 (configuration not stated)	14.5	-0.765	8*	294.1	-8.7	i
CCCCOc1ccc(C(=O)Nc2ccc(S(=O)(=O)Nc3cc(C)on3)cc2)cc1OC	15.3	0.242	i	-8.6	4.9*	i
Cc1cccc(OCCSc2nncn2C)c1	11.8	0.998	i	-22.2	9.8*	i
COc1ccc(C2C(C(C)=O)=C(C)N=c3s/c(=C\c4cc(C)n(C)c4C)c(=O)n32)c(OC)c1 (configuration not stated)	25.0	i	9*	-0.8	-25.0	i
C=CCn1c(SCC(=O)Nc2ccc(N3CCOCC3)cc2)nc2ccccc2c1=O	2.6	nt	i	6.8	-10.1	i
Cc1cc(C(=O)Nn2c(-c3ccc(Br)cc3)nc3ccccc3c2=O)ccc1[N+](=O)[O-]	9.2	-0.339	6*	14.4	-10.3	i
N=c1oc2cc(O)ccc2cc1C(=O)Nc1ccc(Br)cc1	16.3	nt	8*	4.5	-4.6	i
O=C(O)C[C@H]1c2cc(C(F)(F)F)ccc2S(=O)(=O)N1C1CCCCC1	4.2	nt	i	-11.9	-14.3	i
CCCCc1ccc(/C=C2\C(=O)c3ccccc3C(O)=C2C(=O)OCC)cc1	4.7	nt	i	23.3	-11.1	9*
CCCc1cc(=O)oc2cc(OCC(=O)NC(Cc3ccc(Cl)cc3)C(=O)O)ccc12 (configuration not stated)	31.7	nt	i	13.7	-8.8	i
O=C(Cn1cnc2c(nnn2Cc2ccc(F)cc2)c1=O)Nc1cccc(F)c1	11.0	0.21	i	28.4	-6.4	i
O=C1COc2ccc(C(=O)COC(=O)c3cnc(Cl)c(Cl)c3)cc2N1	-23.3	-1.2	i	13.7	-20.2	i
CCOCCCN(Cc1cc2cc(C)cc(C)c2[nH]c1=O)C(=O)N(CC)CC	12.9	0.482	i	1.6	-14.6	i
CC(C)n1c(-c2ccc(C(C)(C)C)cc2)n[nH]c1=S	18.2	37*	i	-5.7	-11.7	i
O=C1N=C(N2C=CC(=C3C=CNC=C3)C=C2)/C(=C/N=NC(=O)c2ccccc2)S1	10.7	nt	i	-4.2	-2.4	i
O=C(CC(=O)c1cc(Cl)ccc1O)c1ccccc1	46.9	9.99*	i	-1.6	-3.3	18*
Cc1ccc(NS(=O)(=O)c2sc3ccc(Cl)cc3c2C)cc1	41.8	nt	i	665.3*	-2.2	i
CCOC(=O)c1cnn(-c2sc(C(=O)OCC)c(C)c2C(=O)OCC)c1N	8.7	43.2*	i	-7.5	-13.3	i
COc1cc(/C=C2/OC(=O)c3cc([N+](=O)[O-])ccc32)cc(OC)c1OC	9.3	1.93	i	-5.1	10.8*	i
COc1ccc(N(CC(=O)O)S(=O)(=O)c2cccnc2)cc1	28.0	0.735	i	12.6	-8.8	i

Source: PubChem BioAssay (several laboratories)
